# m5-HT2A agonist: mouse Htr2a agonists via beta-arrestin recruitment, primary screen, cell-based, luminescence | 5-hydroxytryptamine receptor 2A (Mus musculus), P35363 | CHO-K1 mHTR2A beta-arrestin complementation; percent of 30 µM serotonin response | activation, % at 7.6 µM | actives 0.66% (n = 360,000) | AID 624169, 2012;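 active = activation above a run cutoff, the mean activation of all tested compounds plus 3 SD, cut at about 14% in these data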;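 also: 0% = plate median of compound wells and 100% = 30 µM serotonin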
# MC4R antag cAMP: MC4R antagonists of cAMP signaling, primary screen, cell-based, TR-FRET, antagonist arm of biased-ligand search | MC4R-expressing cells, MTII-stimulated cAMP, LANCE TR-FRET | actives 0.48% (n = 360,000) | inhibition, % at 6.5 µM;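 active = inhibition above its plate's cutoff, the mean of tested wells on that plate plus 3 SD, cut at about 29% in these data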;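 also: 0% = Melanotan II alone and 100% = Melanotan II plus saturating MCL0020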
#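 system = U2OS cells with stable human MC4R expression | also added = Melanotan II challenge after compound preincubation | dosing = one concentration, 6.5 µM nominal | incubation = compound 30 min, challenge 1 h, detection 1 h | measured by = TR-FRET with Eu-cAMP and labeled anti-cAMP, 671 nm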
# MC4R ag barr: MC4R agonists recruiting beta-arrestin, primary screen, cell-based, luminescence, agonist arm of biased-ligand search | actives 0.98% (n = 360,000) | U2OS MC4R beta-arrestin complementation; percent of melanotan II response, DMSO zero | AID 540308, 2011 | Melanocortin receptor 4 (Homo sapiens), P32245 | activation, % at 8.9 µM;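 active = activation above a per-plate cutoff, the mean activation of sample wells on that plate plus 3 SD, cut at about 8% in these data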
# Lipid droplet: inhibitors of hepatocyte lipid droplet formation, primary screen, imaging, high-throughput imaging, BODIPY stain. AML12 mouse hepatocytes, oleate lipid droplets. inhibition, % at 6.5 µM. actives 0.4% (n = 240,000). AID 1656, 2009;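 active = lipid droplet intensity inhibited by at least 50%, with more than 500 cells counted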
#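 material = mouse AML12 hepatocyte cell line, fixed after treatment | also added = 100 µM oleic acid challenge | doses = compound at 6.5 µM only | schedule = overnight exposure | technique = Image-based BODIPY and DAPI two-channel analysis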
# PREPL inh: PREPL enzyme inhibitors, primary screen, biochemical, fluorescence polarization. AID 2751, 2010. inhibition, % at 5.96 µM. actives 0.68% (n = 320,000). recombinant PREPL, fluorescence polarization activity-based probe;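 also: 0% = enzyme with DMSO and 100% = wells lacking enzyme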
# Target sequence (Q4J6C6 whole entry, looked up): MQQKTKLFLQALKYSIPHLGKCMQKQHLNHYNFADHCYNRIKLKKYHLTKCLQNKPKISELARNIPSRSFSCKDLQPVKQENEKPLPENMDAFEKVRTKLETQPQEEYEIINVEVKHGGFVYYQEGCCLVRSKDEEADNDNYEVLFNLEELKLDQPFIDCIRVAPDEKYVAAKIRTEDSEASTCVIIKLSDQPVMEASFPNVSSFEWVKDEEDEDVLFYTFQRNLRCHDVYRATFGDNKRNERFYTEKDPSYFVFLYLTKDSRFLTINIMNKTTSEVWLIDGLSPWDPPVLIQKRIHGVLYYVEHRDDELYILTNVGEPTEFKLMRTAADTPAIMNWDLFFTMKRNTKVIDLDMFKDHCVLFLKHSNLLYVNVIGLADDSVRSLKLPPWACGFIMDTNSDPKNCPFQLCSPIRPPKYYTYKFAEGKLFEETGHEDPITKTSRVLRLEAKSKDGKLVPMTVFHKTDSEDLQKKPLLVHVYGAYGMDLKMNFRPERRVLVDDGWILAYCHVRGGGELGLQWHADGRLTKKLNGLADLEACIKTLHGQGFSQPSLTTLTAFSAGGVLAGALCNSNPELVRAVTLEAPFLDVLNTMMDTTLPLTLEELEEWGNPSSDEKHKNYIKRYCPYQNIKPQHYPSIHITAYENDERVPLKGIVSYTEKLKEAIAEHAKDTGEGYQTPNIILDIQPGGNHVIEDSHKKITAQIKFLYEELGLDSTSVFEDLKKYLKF
# NTR1 ag: agonists of human NTR1, primary screen, imaging, U2OS cells, beta-arrestin-GFP, high content; AID 493036, 2011; activation, % at 20 µM; NTR1-U2OS beta-arrestin-GFP spot imaging, agonist mode; actives 0.17% (n = 330,000);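 active = activation at or above 40% of the spot to cytoplasm intensity ratio, with at least 20 cells analyzed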;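 also: 0% = DMSO without peptide and 100% = 100 nM NTR1 peptide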
# PREPL confirm: human PREPL enzyme inhibitors, confirmation, biochemical, fluorescence polarization; actives 67% (n = 2,000); recombinant PREPL, fluorescence polarization activity probe; shares compounds with PREPL inh; AID 2803, 2010; inhibition, % at 5.96 µM;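 also: 0% = protein with DMSO and 100% = wells lacking protein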
# Numbers without * were called inactive; nt = no result given. Sampled rows, rich in hits. Any-hit rate of the full collection: about 2.7%. Rule as the data show it, unless noted: active = inhibition above about 43%; inactive = the rest.
SMILES,m5-HT2A agonist,MC4R antag cAMP,MC4R ag barr,Lipid droplet,PREPL inh,NTR1 ag,PREPL confirm
CC(=O)c1cccc(NC(=O)CSc2nnnn2C2CCCC2)c1,7,10,-1,-3,nt,-1,nt
CCCCn1c(N)c(N(C)C(=O)c2ccccc2Oc2ccccc2)c(=O)[nH]c1=O,1,2,1,nt,-1,1,nt
COc1ccc(C=NNc2ccc(S(=O)(=O)Nc3ccccc3C(=O)O)cc2[N+](=O)[O-])c(OC)c1,-7,-11,-3,nt,51*,6,49*
S=C(NCCCN1CCOCC1)N1CCN(c2nc(-c3ccc(Cl)cc3)cs2)CC1,-7,15,1,-1,44*,8,43*
CCOc1ccc(NC(=O)CCNS(=O)(=O)c2ccc3c(c2)CC(C)N3C(C)=O)cc1 (configuration not stated),4,2,-2,13,3,0,nt
Cc1ccc(S(=O)(=O)NCC(=O)OCC(=O)N(CCC#N)c2ccccc2)cc1,4,15,-1,nt,47*,-1,38
CC(C)[C@@H]1CN=C(N)N1C[C@@H]1CCCN1C[C@H](C)N1C[C@@H](Cc2ccccc2)N(CCc2ccc(Cl)c(Cl)c2)C1=N,-5,12,5,nt,63*,1,61*
O=C(Nc1cccc(Cl)c1)c1ccc(OC(=S)N2CCOCC2)cc1,-5,-3,3,-24,6,10,nt
CCC(CO)Oc1cc(NCc2cccnc2)c2ncn(C(C)C)c2c1 (configuration not stated),6,4,-1,nt,21,-1,nt
COc1ccc(Nc2nc(-c3sc(N)nc3C)cs2)cc1,-5,9,-1,-5,50*,-3,26
O=C(CCN1C(=O)c2ccccc2C1=O)NCc1ccco1,1,-5,-1,-15,0,0,nt
O=[N+]([O-])c1ccc(N2CCN(Cc3cccc([N+](=O)[O-])c3)CC2)cc1,0,19,0,-2,45*,2,44*
CCC[C@@H](CN1CCC[C@H]1CN1C(N)=NC[C@@H]1Cc1ccccc1)N1C[C@@H]([C@H](C)CC)N(CCCC2CCCC2)C1=N,-17,39*,3,nt,54*,5,52*
COc1ccc(-c2c[n+]3c4n2CCCCC4=C(c2ccccc2)C3)cc1,0,8,-1,nt,54*,9,38
COC(=O)C1(C(=O)OC)C[C@H](c2ccc(OC)cc2)N(Cc2ccccc2OC)[C@@H]1c1cccs1,-7,nt,nt,nt,nt,nt,nt
COc1ccc(Nc2nc(N)nc(CN3CCc4ccccc4C3)n2)cc1,-6,-16,0,nt,43*,0,33
NCCSc1c(-c2ccc(Cl)cc2)[nH]c2ccccc12,-8,5,-1,-10,46*,10,39
CN1CCN(CCCNC(=O)c2ccc3c(c2)N(Cc2ccc(F)cc2)CCS3)CC1,-3,3,-2,-34,44*,0,36
C/C(=N\Nc1ccc(S(=O)(=O)Nc2ccccc2)cc1[N+](=O)[O-])c1ccncc1,nt,nt,nt,-49,20,8,nt
CCC1CCCCN1C(=O)CSc1nnc(-c2c[nH]c3ccccc23)o1 (configuration not stated),2,4,1,nt,-8,1,nt
COc1ccc(CN(C#N)c2nc(SC)nc(N(C)C)n2)cc1,-5,-6,0,nt,-16,3,nt
O=C(c1ccccc1)c1coc2ccc(O)c(CN3CCOCC3)c12,0,3,3,-19,43*,-4,44*
O=C(CSc1nnnn1-c1ccccc1)Nc1ccc(Cl)cc1,-1,3,8,0,-6,0,nt
O=C(C1CCC(CNS(=O)(=O)c2ccccc2)CC1)N1CCOCC1 (configuration not stated),2,4,-2,-1,7,1,nt
CCS(=O)(=O)C1=NSC2=NC(=O)/C(=C\c3ccc(OC(=O)c4ccco4)c(OC)c3)C(=N)N21,-5,-7,-3,-1,53*,-2,77*
SMILES,m5-HT2A agonist,MC4R antag cAMP,MC4R ag barr,Lipid droplet,PREPL inh,NTR1 ag,PREPL confirm
CN1CCc2c(sc3nc(NCCO)n(-c4cccc(Cl)c4)c(=O)c23)C1,1,6,0,nt,4,-1,nt
CCNS(=O)(=O)c1ccc(Br)c(OC)c1,2,-7,-1,18,15,-2,nt
C(=NN1CCCCCC1)c1ccc2c(c1)OCO2,4,-6,-2,nt,nt,nt,nt
C=CCn1c(=N)n(CC(=O)c2ccc(Br)s2)c2ccccc21,-3,-5,-1,-23,-6,0,nt
O=C(Nc1ccccc1N1CCCC1)c1cccc(-c2cc3ccccc3oc2=O)c1,-3,4,1,-13,45*,2,32
CC1=CC(C)(C)n2c(O)c(N=NC(N)=S)c3c(C)ccc1c32,2,-3,2,34,26,17,nt
COc1ccc(CN(C)C(=O)c2ccc(NS(=O)(=O)c3ccc4[nH]c(=O)[nH]c4c3)cc2)c(OC)c1OC,-4,11,0,nt,16,0,nt
C#CCOCCOCCOCCNc1nc(N2CCN(C(=O)[C@H](Cc3ccc(O)cc3)n3cc([C@@H](N)CC(C)C)nn3)CC2)nc(N2CCN(C(=O)[C@H](Cc3cc4ccccc4[nH]3)n3cc([C@@H](N)CC(C)C)nn3)CC2)n1,nt,nt,nt,-2,53*,-2,50*
C#CCOCCOCCOCCNc1nc(N2CCN(C(=O)C(Cc3ccc(O)cc3)n3cc(C(N)CC(C)C)nn3)CC2)nc(N2CCN(C(=O)C(Cc3cc4ccccc4[nH]3)n3cc(C(N)C(C)CC)nn3)CC2)n1 (configuration not stated),nt,nt,nt,8,51*,1,51*
Cc1c(CCOC(=O)c2cc([N+](=O)[O-])cc([N+](=O)[O-])c2)sc[n+]1CC(=O)c1ccccc1,-6,4,-3,-5,56*,1,50*
OC1CCN(c2c3c(nc4cc(-c5cccc(F)c5)nn24)CCCC3)CC1,0,-1,1,18,44*,7,30
Cn1ccc2cc(-c3ccc4ncnc(NCc5cccs5)c4c3)ccc21,6,-5,-1,nt,50*,5,41
Cc1cc(NN)nc(NS(=O)(=O)c2ccccc2)n1,2,11,-1,3,6,1,nt
